Reference: ChEMBL document CHEMBL2401700, “Discovery of TD-8954, a clinical stage 5-HT(4) receptor agonist with gastrointestinal prokinetic properties” (Bioorg Med Chem Lett, 2013)
Calls of active or inactive are those of the source. No cut-off for these calls is given here.

Legend:
[1] = Cmax in beagle dog at 2 mg/kg, po; type: ADME, organism-based, Canis lupus familiaris; design: dose 2 mg/kg, route oral; conditions: in vivo
[2] = Elimination half life in healthy human; type: ADME, organism-based; conditions: in vivo, read-out: beta t1/2 (converted)
[3] = target: 5-hydroxytryptamine receptor 2A (Homo sapiens, UniProt P28223); assay: Inhibition of serotonin 5-HT2A receptor (unknown origin) at 1 uM
[4] = target: 5-hydroxytryptamine receptor 1D (Homo sapiens, UniProt P28221); assay: Inhibition of serotonin 5-HT1D receptor (unknown origin) at 1 uM
Homo sapiens = species on record: Homo sapiens; assay: Increase in bowel movements in healthy human at 0.1 to 20 mg after 24 hrs relative to placebo
[5] = target: 5-hydroxytryptamine receptor 4 (Homo sapiens, UniProt Q13639); assay: Agonist activity at human recombinant 5HT4 receptor assessed as cAMP accumulation relative to 5-HT; type: functional
Summary of the method: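 cAMP accumulation in cells expressing human recombinant 5-HT4 receptor, reported as pEC50 with intrinsic activity as % of the maximum response achieved by 5-HT.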

[6] = target: 5-hydroxytryptamine receptor 5A (Homo sapiens) (UniProt P47898); assay: Inhibition of serotonin 5-HT5A receptor (unknown origin) at 1 uM
Cavia porcellus = assay: Prokinetic activity at guinea pig colonic transit model assessed as reduction in time taken for excretion of first pellet at 0.03 mg/kg, sc by carmine red dye-based assay relative to vehicle-treated control; type: functional; design: scale not given: the % may be the effect or the level left; conditions: route subcutaneous
Summary of the method: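 Conscious guinea pigs given sc doses of 0.03, 0.3 or 3 mg/kg or vehicle (2 mL/kg), n = 9–22 per group. Colonic transit was measured as time to excretion of the first fecal pellet containing carmine red dye marker. Compared with vehicle by ANOVA with Dunnett's post-hoc test, p < 0.05.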

[7] = target: T1, 5-hydroxytryptamine receptor 1A (Homo sapiens) (UniProt P08908); assay: Inhibition of serotonin 5-HT1A receptor (unknown origin) at 1 uM
T1 sequence (whole entry): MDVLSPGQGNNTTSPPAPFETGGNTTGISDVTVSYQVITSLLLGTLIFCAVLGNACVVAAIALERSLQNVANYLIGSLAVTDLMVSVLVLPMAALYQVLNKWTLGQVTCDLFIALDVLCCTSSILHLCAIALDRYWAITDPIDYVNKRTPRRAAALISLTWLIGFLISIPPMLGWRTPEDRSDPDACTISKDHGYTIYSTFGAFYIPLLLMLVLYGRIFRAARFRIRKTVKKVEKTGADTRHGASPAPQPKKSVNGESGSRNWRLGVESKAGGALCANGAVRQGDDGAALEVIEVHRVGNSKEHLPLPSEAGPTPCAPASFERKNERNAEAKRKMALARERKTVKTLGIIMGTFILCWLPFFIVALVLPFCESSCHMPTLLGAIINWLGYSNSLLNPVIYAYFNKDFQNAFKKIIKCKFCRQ

[8] = target: 5-hydroxytryptamine receptor 6 (Homo sapiens) (UniProt P50406); assay: Inhibition of serotonin 5-HT6 receptor (unknown origin) at 1 uM
[9] = Oral bioavailability in beagle dog at 2 mg/kg; type: ADME, organism-based, Canis lupus familiaris; conditions: in vivo
[10] = target: T2, 5-hydroxytryptamine receptor 3A (Homo sapiens, UniProt P46098); assay: Binding affinity to human recombinant 5HT3 receptor
T2 sequence (P46098 whole entry): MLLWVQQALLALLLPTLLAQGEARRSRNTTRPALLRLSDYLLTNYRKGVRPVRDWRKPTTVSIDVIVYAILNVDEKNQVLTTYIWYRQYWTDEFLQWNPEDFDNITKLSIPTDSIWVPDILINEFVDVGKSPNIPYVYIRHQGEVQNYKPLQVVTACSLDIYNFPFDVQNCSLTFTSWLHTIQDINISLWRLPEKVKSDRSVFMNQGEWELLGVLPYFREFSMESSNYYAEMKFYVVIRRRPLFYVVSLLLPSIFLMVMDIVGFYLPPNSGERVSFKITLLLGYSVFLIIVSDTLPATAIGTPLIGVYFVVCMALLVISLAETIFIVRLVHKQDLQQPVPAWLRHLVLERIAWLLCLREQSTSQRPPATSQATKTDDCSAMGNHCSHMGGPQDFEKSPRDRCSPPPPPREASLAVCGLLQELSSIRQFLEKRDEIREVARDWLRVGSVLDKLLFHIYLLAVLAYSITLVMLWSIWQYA

[11] = Half life in beagle dog at 2 mg/kg, po; type: ADME, organism-based, Canis lupus familiaris; design: dose 2 mg/kg, route oral; conditions: in vivo
[12] = target: T3, 5-hydroxytryptamine receptor 3A (Homo sapiens) (UniProt P46098); assay: Inhibition of serotonin 5-HT3A receptor (unknown origin) at 1 uM
T3 sequence (whole entry): T2 sequence (P46098 whole entry)

[13] = Cmax in Sprague-Dawley rat at 5 mg/kg, po; type: ADME, organism-based; design: dose 5 mg/kg, route oral; conditions: in vivo
[14] = Cardiotoxicity in human coronary artery assessed as coronary artery constriction; type: toxicity, tissue-based
[15] = target: 5-hydroxytryptamine receptor 1B (Homo sapiens) (UniProt P28222); assay: Inhibition of serotonin 5-HT1B receptor (unknown origin) at 1 uM
Rattus norvegicus [16] = assay: Induction of 5-HT4 receptor-mediated esophageal relaxation in ID dosed rat; type: functional
Summary of the method: (§1)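 Anesthetized rats dosed intraduodenally over about 0.01–10 mg/kg. Esophageal relaxation was tracked by digital sonomicrometry as the change in inter-crystal distance (mm), n = 4–6. An ED50 was derived from the dose–response, and the dose giving a 0.1 mm relaxation response was calculated.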

[17] = AUC (0 to t) in Sprague-Dawley rat at 5 mg/kg, po; type: ADME, organism-based; design: dose 5 mg/kg, route oral; conditions: plasma
[18] = Half life in Sprague-Dawley rat at 5 mg/kg, po; type: ADME, organism-based; design: dose 5 mg/kg, route oral; conditions: in vivo
[19] = Oral bioavailability in Sprague-Dawley rat at 5 mg/kg; type: ADME, organism-based; conditions: in vivo
[20] = target: T4, 5-hydroxytryptamine receptor 2C (Homo sapiens) (UniProt P28335); assay: Inhibition of serotonin 5-HT2C receptor (unknown origin) at 1 uM
T4 sequence (whole entry): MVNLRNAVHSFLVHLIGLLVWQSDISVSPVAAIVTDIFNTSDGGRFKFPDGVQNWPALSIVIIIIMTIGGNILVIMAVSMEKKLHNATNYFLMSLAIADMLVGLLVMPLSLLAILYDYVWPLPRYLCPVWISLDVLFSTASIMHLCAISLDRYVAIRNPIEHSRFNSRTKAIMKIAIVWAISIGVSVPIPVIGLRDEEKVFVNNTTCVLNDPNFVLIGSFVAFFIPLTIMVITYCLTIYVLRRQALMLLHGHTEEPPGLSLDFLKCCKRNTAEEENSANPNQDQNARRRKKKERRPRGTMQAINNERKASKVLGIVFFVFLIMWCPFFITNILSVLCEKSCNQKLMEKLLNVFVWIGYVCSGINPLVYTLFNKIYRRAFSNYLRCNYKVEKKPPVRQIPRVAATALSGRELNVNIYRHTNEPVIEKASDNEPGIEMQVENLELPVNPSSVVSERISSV

[21] = target: 5-hydroxytryptamine receptor 4 (Cavia porcellus) (UniProt O70528)
[22] = Cardiotoxicity in pig coronary artery assessed as coronary artery constriction; type: toxicity, tissue-based, Sus scrofa
Rattus norvegicus [23] = assay: Agonist activity at 5HT4 receptor in ID dosed rat assessed as dose required to cause esophageal relaxation of 0.1 mm; type: functional; summary of the method: as §1
[24] = Half life in rat liver micrososmes; type: ADME, Microsome; conditions: liver microsomes
[25] = Permeability across human Caco2 cells; type: ADME, cell-based; conditions: Caco-2, read-out: Kp
[26] = AUC (0 to t) in beagle dog at 2 mg/kg, po; type: ADME, organism-based, Canis lupus familiaris; design: dose 2 mg/kg, route oral; conditions: plasma
[27] = Cardiotoxicity in dog coronary artery assessed as coronary artery constriction; type: toxicity, tissue-based, Canis lupus familiaris
[28] = target: 5-hydroxytryptamine receptor 2B (Homo sapiens, UniProt P41595); assay: Inhibition of serotonin 5-HT2B receptor (unknown origin) at 1 uM
[29] = target: 5-hydroxytryptamine receptor 7 (Homo sapiens, UniProt P34969); assay: Inhibition of serotonin 5-HT7 receptor (unknown origin) at 1 uM
Chain of 5-hydroxytryptamine receptor 7 (P34969 whole entry): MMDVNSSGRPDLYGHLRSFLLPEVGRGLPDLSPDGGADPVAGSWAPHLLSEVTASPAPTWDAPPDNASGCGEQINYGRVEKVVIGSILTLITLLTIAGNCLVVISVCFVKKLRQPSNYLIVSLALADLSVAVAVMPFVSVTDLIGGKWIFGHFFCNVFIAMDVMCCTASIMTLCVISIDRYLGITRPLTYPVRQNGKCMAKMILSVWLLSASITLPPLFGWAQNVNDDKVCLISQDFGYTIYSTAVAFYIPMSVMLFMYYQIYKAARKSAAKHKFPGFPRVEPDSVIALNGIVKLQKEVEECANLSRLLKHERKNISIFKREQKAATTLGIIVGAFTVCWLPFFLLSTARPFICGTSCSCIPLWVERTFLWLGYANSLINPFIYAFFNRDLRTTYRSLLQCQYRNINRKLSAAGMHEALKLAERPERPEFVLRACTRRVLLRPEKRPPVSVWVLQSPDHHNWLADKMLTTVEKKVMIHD

Chain of 5-hydroxytryptamine receptor 4 (Cavia porcellus) (O70528 whole entry): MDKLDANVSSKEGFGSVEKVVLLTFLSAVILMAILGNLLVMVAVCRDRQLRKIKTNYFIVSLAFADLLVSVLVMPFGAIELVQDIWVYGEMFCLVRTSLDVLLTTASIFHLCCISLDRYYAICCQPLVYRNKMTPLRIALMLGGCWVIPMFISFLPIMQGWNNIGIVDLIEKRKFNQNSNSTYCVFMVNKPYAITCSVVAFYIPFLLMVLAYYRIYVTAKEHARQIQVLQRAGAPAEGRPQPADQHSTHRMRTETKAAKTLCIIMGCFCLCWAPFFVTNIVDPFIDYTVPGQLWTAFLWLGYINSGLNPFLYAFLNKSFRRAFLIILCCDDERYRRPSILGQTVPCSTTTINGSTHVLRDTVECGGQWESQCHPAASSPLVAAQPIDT
Chain of 5-hydroxytryptamine receptor 6 (Homo sapiens) (P50406 whole entry): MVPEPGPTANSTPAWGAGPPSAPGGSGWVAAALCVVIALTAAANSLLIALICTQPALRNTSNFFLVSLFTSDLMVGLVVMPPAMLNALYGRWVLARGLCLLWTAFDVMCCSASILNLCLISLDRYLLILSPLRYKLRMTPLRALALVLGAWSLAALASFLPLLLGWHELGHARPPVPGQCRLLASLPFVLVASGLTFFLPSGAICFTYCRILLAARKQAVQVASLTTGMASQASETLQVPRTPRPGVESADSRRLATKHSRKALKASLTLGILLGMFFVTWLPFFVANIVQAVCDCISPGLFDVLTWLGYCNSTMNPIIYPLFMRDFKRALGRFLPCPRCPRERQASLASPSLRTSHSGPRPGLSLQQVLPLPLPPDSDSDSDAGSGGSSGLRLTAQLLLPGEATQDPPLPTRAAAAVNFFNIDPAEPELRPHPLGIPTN
Chain of 5-hydroxytryptamine receptor 1D (P28221 whole entry): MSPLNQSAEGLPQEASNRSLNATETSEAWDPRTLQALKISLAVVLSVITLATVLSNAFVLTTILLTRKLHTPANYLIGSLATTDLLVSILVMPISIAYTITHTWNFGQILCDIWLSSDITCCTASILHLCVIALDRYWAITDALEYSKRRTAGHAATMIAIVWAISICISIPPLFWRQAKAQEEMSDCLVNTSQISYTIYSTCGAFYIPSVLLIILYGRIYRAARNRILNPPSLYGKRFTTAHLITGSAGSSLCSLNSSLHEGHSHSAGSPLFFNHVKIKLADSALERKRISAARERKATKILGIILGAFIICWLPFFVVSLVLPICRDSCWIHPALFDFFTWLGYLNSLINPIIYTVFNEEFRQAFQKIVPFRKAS
Chain of 5-hydroxytryptamine receptor 1B (Homo sapiens) (P28222 whole entry): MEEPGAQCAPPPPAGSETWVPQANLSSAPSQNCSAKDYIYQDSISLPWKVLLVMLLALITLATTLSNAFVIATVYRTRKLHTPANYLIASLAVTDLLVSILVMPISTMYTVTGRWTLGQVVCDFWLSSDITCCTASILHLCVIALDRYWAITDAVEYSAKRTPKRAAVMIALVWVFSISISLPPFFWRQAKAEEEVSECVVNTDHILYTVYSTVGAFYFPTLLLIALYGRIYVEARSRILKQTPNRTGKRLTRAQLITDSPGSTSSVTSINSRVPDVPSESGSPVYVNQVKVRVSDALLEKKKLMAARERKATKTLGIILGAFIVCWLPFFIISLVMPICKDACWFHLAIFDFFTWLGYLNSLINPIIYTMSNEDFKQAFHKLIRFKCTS
Chain of 5-hydroxytryptamine receptor 4 (Q13639 whole entry): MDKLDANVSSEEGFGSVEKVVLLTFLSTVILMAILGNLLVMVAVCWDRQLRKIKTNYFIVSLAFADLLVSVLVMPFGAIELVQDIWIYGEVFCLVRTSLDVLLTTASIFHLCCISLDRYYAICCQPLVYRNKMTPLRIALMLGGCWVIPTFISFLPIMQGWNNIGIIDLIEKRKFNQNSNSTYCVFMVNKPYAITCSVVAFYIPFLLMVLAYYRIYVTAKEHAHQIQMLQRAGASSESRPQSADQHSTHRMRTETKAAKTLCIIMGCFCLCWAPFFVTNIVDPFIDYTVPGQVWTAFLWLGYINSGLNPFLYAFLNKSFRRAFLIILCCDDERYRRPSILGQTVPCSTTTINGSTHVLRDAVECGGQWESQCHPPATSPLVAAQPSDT
Chain of 5-hydroxytryptamine receptor 5A (Homo sapiens) (P47898 whole entry): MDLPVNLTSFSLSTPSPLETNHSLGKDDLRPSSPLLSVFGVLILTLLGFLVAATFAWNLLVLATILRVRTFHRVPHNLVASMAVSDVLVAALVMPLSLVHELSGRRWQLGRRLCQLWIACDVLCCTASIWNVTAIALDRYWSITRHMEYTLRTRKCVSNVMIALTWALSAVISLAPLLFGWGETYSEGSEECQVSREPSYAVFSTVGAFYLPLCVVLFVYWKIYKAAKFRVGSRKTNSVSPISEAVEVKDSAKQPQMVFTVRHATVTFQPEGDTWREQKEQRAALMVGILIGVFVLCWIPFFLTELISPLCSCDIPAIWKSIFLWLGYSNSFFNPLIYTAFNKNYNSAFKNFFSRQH
Chain of 5-hydroxytryptamine receptor 2B (P41595 whole entry): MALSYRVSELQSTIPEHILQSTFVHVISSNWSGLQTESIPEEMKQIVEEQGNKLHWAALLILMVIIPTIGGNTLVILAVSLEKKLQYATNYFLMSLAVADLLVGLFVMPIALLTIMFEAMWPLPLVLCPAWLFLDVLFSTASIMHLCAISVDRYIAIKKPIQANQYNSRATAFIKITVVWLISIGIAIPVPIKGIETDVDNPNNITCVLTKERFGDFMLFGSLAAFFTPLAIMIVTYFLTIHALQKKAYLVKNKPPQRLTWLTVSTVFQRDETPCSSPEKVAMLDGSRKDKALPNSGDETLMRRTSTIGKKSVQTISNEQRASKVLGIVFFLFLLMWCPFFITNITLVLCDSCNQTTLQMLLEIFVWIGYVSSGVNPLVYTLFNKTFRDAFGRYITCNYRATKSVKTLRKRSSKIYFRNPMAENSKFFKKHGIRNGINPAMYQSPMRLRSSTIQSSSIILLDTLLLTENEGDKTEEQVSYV
Chain of 5-hydroxytryptamine receptor 2A (P28223 whole entry): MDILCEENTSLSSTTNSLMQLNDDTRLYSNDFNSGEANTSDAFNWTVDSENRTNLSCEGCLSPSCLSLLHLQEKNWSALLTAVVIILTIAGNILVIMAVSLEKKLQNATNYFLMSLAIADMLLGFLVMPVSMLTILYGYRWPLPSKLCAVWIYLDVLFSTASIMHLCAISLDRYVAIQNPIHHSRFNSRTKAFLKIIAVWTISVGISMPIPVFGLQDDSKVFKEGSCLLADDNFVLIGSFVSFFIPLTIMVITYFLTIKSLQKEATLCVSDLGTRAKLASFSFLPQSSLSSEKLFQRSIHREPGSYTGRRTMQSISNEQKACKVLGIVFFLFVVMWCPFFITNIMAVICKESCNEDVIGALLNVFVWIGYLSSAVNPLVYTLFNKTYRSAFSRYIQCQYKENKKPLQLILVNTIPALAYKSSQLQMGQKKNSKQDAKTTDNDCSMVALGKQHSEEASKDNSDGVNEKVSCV

Structure (SMILES): COC(=O)N1CCC(CN2CCC(CNC(=O)c3cccc4[nH]c(C(C)C)nc34)CC2)CC1
- Cmax [1]: 464 ng/mL
- half-life [2]: 12 h
- inhibition [3]: < 50%
- inhibition [4]: < 50%
- Activity (Homo sapiens): Active
- Intrinsic activity [5]: 83%
- inhibition [6]: < 50%
- Activity (Cavia porcellus): 40%
- inhibition [7]: < 50%
- inhibition [8]: < 50%
- bioavailability [9]: 63%
- Ki [10]: 100 µM
- half-life [11]: 3.5 h
- inhibition [12]: < 50%
- Cmax [13]: 818 ng/mL
- Activity [14]: Non-toxic
- inhibition [15]: < 50%
- Activity (Rattus norvegicus [16]): Dose-dependent effect
- ED50 (Rattus norvegicus [16]): 0.15 mg/kg
- AUC(0-t) [17]: 1240 ng·h/mL
- half-life [18]: 1.6 h
- bioavailability [19]: 77%
- inhibition [20]: < 50%
- pKb(app) [21]: 9.3
- Activity [22]: Non-toxic
- Activity (Rattus norvegicus [23]): 0.23 mg/kg
- half-life [24]: 1.43 h
- Papp [25]: 54 ×10⁻⁶ cm/s
- AUC(0-t) [26]: 2280 ng·h/mL
- Activity [27]: Non-toxic
- inhibition [28]: < 50%
- inhibition [29]: < 50%
